# Measurements published in ChEMBL document CHEMBL4138219, “Pyrano[3,2-a]carbazole alkaloids as effective agents against ischemic stroke in vitro and in vivo” (Eur J Med Chem, 2018).
# Active and inactive are the calls of the source. No cut-off for these calls is given here.
# Legend:
# [1] = Antioxidant activity assessed as free radical scavenging activity at 25 mg/ml by ESR method; type: functional
# How it was run: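 ESR spin-trapping was done at room temperature. 50 mmol/L TEMP and 25 mg/mL compound were mixed in DMSO and exposed to UVA light for 1 min before recording. Settings were 10 mW microwave power, 1 G field modulation and 150 G scan width.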
# Rattus norvegicus [2] = experiment: Reversal of middle cerebral artery occlusion and reperfusion-induced death in Sprague-Dawley rat assessed as survival rate at 20 mg/kg administered via oral gavage as qd for 7 days measured on day 7 post reperfusion (reference value: 50%); type: functional; details: 168 h
# [3] = Plasma concentration in Sprague-Dawley rat at 40 mg/kg administered via oral gavage measured at 0.5 hrs by LC-MS/MS method; type: ADME, organism-based
# How it was run: (§1)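 For the time-course, male SD rats (260–280 g) received a single 40 mg/kg oral gavage dose and were killed at 0.083, 0.25, 0.5, 1, 2, 4, 6, 8, 12 and 24 h (n = 3 each). Plasma and brain homogenate (three volumes of saline) were protein-precipitated, centrifuged, and analyzed by validated LC-MS/MS. Results are given as mean ± SD.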
# [4] = Cmax in Sprague-Dawley rat plasma at 40 mg/kg administered via oral gavage by LC-MS/MS method; type: ADME, organism-based; design: dose 40 mg/kg, route oral
# [5] = Plasma concentration in Sprague-Dawley rat at 40 mg/kg administered via oral gavage measured at 4 hrs by LC-MS/MS method; type: ADME, organism-based; how it was run: as §1
# [6] = Drug uptake in Sprague-Dawley rat brain at 40 mg/kg administered via oral gavage measured at 0.25 hrs by LC-MS/MS method; type: ADME, organism-based; details: in vivo, BLD = below limit of detection; how it was run: as §1
# [7] = Drug uptake in Sprague-Dawley rat brain at 40 mg/kg administered via oral gavage measured at 0.083 hrs by LC-MS/MS method; type: ADME, organism-based; details: in vivo, BLD = below limit of detection; how it was run: as §1
# [8] = Ratio of AUC (0 to t) in Sprague-Dawley rat brain to plasma at 40 mg/kg administered via oral gavage; type: ADME, organism-based; details: read-out: Ratio AUC
# How it was run: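 Brain-to-plasma exposure ratio, taken as AUC(0-t) in brain tissue divided by AUC(0-t) in plasma. Male SD rats (260–280 g) received a single 40 mg/kg oral gavage dose and were sampled from 0.083 to 24 h (n = 3 per time point). Brain was homogenized in saline and quantified by LC-MS/MS.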
# [9] = Plasma concentration in Sprague-Dawley rat at 40 mg/kg administered via oral gavage measured at 24 hrs by LC-MS/MS method; type: ADME, organism-based; how it was run: as §1
# [10] = Drug uptake in Sprague-Dawley rat brain at 40 mg/kg administered via oral gavage measured at 12 hrs by LC-MS/MS method; type: ADME, organism-based; details: read-out: Drug uptake; how it was run: as §1
# [11] = Drug uptake in Sprague-Dawley rat brain at 40 mg/kg administered via oral gavage measured at 6 hrs by LC-MS/MS method; type: ADME, organism-based; details: read-out: Drug uptake; how it was run: as §1
# Rattus norvegicus [12] = experiment: Increase in neurological function in Sprague-Dawley rat middle cerebral artery occlusion and reperfusion model assessed as decrease in behavior deficit at 20 to 80 mg/kg administered via oral gavage as qd for 7 days measured on day 7 post reperfusion by Zea Longa's test; type: functional, organism-based
# How it was run: (§2)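 Male SD rats (260–280 g) underwent MCAO with reperfusion. They were randomized to model, 80 mg/kg 3-n-butylphthalide, or compound at 20, 40 or 80 mg/kg. Rats without neurological impairment after reperfusion were excluded. Neurological deficit was scored on days 1–7 by the Zea Longa test, and forelimb falls were counted in a grid test.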
# [13] = Plasma concentration in Sprague-Dawley rat at 40 mg/kg administered via oral gavage measured at 6 hrs by LC-MS/MS method; type: ADME, organism-based; how it was run: as §1
# [14] = Drug uptake in Sprague-Dawley rat brain at 40 mg/kg administered via oral gavage measured at 1 hr by LC-MS/MS method; type: ADME, organism-based; details: read-out: Drug uptake; how it was run: as §1
# [15] = Plasma concentration in Sprague-Dawley rat at 40 mg/kg administered via oral gavage measured at 0.083 hrs by LC-MS/MS method; type: ADME, organism-based; details: in vivo, BLD = below limit of detection; how it was run: as §1
# [16] = Drug uptake in Sprague-Dawley rat brain at 40 mg/kg administered via oral gavage measured at 4 hrs by LC-MS/MS method; type: ADME, organism-based; details: read-out: Drug uptake; how it was run: as §1
# Rattus norvegicus [17] = experiment: Reversal of middle cerebral artery occlusion and reperfusion-induced death in Sprague-Dawley rat assessed as survival rate at 40 mg/kg administered via oral gavage as qd for 7 days measured on day 7 post reperfusion (reference value: 50%); type: functional; details: 168 h
# [18] = Plasma concentration in Sprague-Dawley rat at 40 mg/kg administered via oral gavage measured at 0.25 hrs by LC-MS/MS method; type: ADME, organism-based; how it was run: as §1
# [19] = Drug uptake in Sprague-Dawley rat brain at 40 mg/kg administered via oral gavage measured at 24 hrs by LC-MS/MS method; type: ADME, organism-based; details: read-out: Drug uptake; how it was run: as §1
# Rattus norvegicus [20] = experiment: Reversal of middle cerebral artery occlusion and reperfusion-induced death in Sprague-Dawley rat assessed as survival rate at 80 mg/kg administered via oral gavage as qd for 7 days measured on day 7 post reperfusion (reference value: 50%); type: functional
# Cortical neurone [21] = experiment: Neuroprotective activity against H2O2-induced damage in Sprague-Dawley rat primary cortical neurons assessed as cell viability at 10 uM after 24 hrs by MTT assay (reference value: 70 +/- 2.6%); type: functional; details: read-out: Activity
# PC-12 [22] = experiment: Cytoprotective activity against H2O2-induced damage in rat PC12 cells assessed as cell viability at 10 uM after 24 hrs by MTT assay (reference value: 70.1 +/- 3.7%); type: functional; details: PC-12, 24 h, read-out: Activity
# PC-12 [23] = experiment: Cytoprotective activity against oxygen-glucose deprivation/reoxygenation-induced damage in rat PC12 cells assessed as cell viability at 10 uM after 24 hrs by MTT assay (reference value: 70 +/- 5.1%); type: functional; details: PC-12, 24 h, read-out: Activity
# [24] = Plasma concentration in Sprague-Dawley rat at 40 mg/kg administered via oral gavage measured at 8 hrs by LC-MS/MS method; type: ADME, organism-based; how it was run: as §1
# Rattus norvegicus [25] = experiment: Increase in neurological function in Sprague-Dawley rat middle cerebral artery occlusion and reperfusion model assessed as decrease in forelimb falling number at 20 to 80 mg/kg administered via oral gavage as qd for 7 days measured on day 2 to 7 during compound dosing post reperfusion by grid test; type: functional, organism-based; how it was run: as §2
# Cortical neurone [26] = experiment: Neuroprotective activity against H2O2-induced damage in Sprague-Dawley rat primary cortical neurons assessed as cell viability at 1 uM after 24 hrs by MTT assay (reference value: 70 +/- 2.6%); type: functional; details: read-out: Activity
# Rattus norvegicus [27] = experiment: Anti-cerebral ischemia in Sprague-Dawley rat middle cerebral artery occlusion and reperfusion model assessed as decrease in brain infract volume at 20 to 40 mg/kg administered via oral gavage as qd for 7 days measured on day 7 post reperfusion by TTC staining-based assay; type: functional, organism-based
# How it was run: (§3)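 Male Sprague-Dawley rats (260e280 g) randomised to MCAO/R, MCAO/R + NBP 80 mg/kg, or MCAO/R + compound at 20, 40 or 80 mg/kg. Rats without neurological impairment, or dead after reperfusion at 0 h, were excluded. On day 7, rats were transcardially perfused with PBS. Brains were cut into six 2-mm sections and stained with 1.5% TTC. Infarct = right pale area/left non-ischemic area, expressed as % of the MCAO/R group.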
# [28] = Plasma concentration in Sprague-Dawley rat at 40 mg/kg administered via oral gavage measured at 1 hr by LC-MS/MS method; type: ADME, organism-based; how it was run: as §1
# Rattus norvegicus [29] = experiment: Reversal of middle cerebral artery occlusion and reperfusion-induced decrease in body weight in Sprague-Dawley rat assessed as body weight at 20 mg/kg administered via oral gavage as qd for 7 days measured on day 7 post reperfusion (reference value: 82%); type: functional; design: scale not given: the % may be the effect or the level left
# [30] = AUC (0 to t) in Sprague-Dawley rat brain at 40 mg/kg administered via oral gavage by LC-MS/MS method; type: ADME, organism-based; details: in vivo
# [31] = Drug uptake in Sprague-Dawley rat brain at 40 mg/kg administered via oral gavage measured at 8 hrs by LC-MS/MS method; type: ADME, organism-based; details: read-out: Drug uptake; how it was run: as §1
# [32] = Drug uptake in Sprague-Dawley rat brain at 40 mg/kg administered via oral gavage measured at 2 hrs by LC-MS/MS method; type: ADME, organism-based; details: read-out: Drug uptake; how it was run: as §1
# [33] = Plasma concentration in Sprague-Dawley rat at 40 mg/kg administered via oral gavage measured at 2 hrs by LC-MS/MS method; type: ADME, organism-based; how it was run: as §1
# [34] = Drug uptake in Sprague-Dawley rat brain at 40 mg/kg administered via oral gavage measured at 0.5 hrs by LC-MS/MS method; type: ADME, organism-based; details: read-out: Drug uptake; how it was run: as §1
# [35] = Tmax in Sprague-Dawley rat brain at 40 mg/kg administered via oral gavage by LC-MS/MS method; type: ADME, organism-based
# [36] = Tmax in Sprague-Dawley rat plasma at 40 mg/kg administered via oral gavage by LC-MS/MS method; type: ADME, organism-based
# [37] = Plasma concentration in Sprague-Dawley rat at 40 mg/kg administered via oral gavage measured at 12 hrs by LC-MS/MS method; type: ADME, organism-based; how it was run: as §1
# [38] = Cmax in Sprague-Dawley rat brain at 40 mg/kg administered via oral gavage by LC-MS/MS method; type: ADME, organism-based; design: dose 40 mg/kg, route oral
# [39] = AUC (0 to t) in Sprague-Dawley rat plasma at 40 mg/kg administered via oral gavage by LC-MS/MS method; type: ADME, organism-based
# Rattus norvegicus [40] = experiment: Reversal of middle cerebral artery occlusion and reperfusion-induced decrease in body weight in Sprague-Dawley rat assessed as body weight at 80 mg/kg administered via oral gavage as qd for 7 days measured on day 7 post reperfusion (reference value: 82%); type: functional; design: scale not given: the % may be the effect or the level left
# Rattus norvegicus [41] = experiment: Increase in neurological function in Sprague-Dawley rat middle cerebral artery occlusion and reperfusion model assessed as decrease in behavior deficit at 80 mg/kg administered via oral gavage as qd for 7 days measured on day 7 post reperfusion by Zea Longa's test; type: functional, organism-based; how it was run: as §2
# Rattus norvegicus [42] = experiment: Anti-cerebral ischemia in Sprague-Dawley rat middle cerebral artery occlusion and reperfusion model assessed as decrease in brain infract volume at 80 mg/kg administered via oral gavage as qd for 7 days measured on day 7 post reperfusion by TTC staining-based assay; type: functional, organism-based; how it was run: as §3
# Cortical neurone [43] = experiment: Neuroprotective activity against H2O2-induced damage in Sprague-Dawley rat primary cortical neurons assessed as cell viability at 50 uM after 24 hrs by MTT assay (reference value: 70 +/- 2.6%); type: functional; details: read-out: Activity
smiles,measurement,setting,value
Cc1cc2c([nH]c3ccc(C(C)(C)C)cc32)c2c1OC(C)(C)C=C2,Activity,[1],Active
same,survival at 20 mg/kg,Rattus norvegicus [2],81.3%
same,concentration at 0.5 h,[3],157 ng/mL
same,Cmax,[4],1510 ng/mL
same,concentration at 4 h,[5],1110 ng/mL
same,Drug uptake,[6],Bld
same,Drug uptake,[7],Bld
same,Kp,[8],4.3
same,concentration at 24 h,[9],19.6 ng/mL
same,concentration at 12 h,[10],5330 ng/g
same,concentration at 6 h,[11],4720 ng/g
same,Activity,Rattus norvegicus [12],Active
same,concentration at 6 h,[13],1510 ng/mL
same,concentration at 1 h,[14],129 ng/g
same,Cp,[15],Bld
same,concentration at 4 h,[16],3080 ng/g
same,survival at 40 mg/kg,Rattus norvegicus [17],62.5%
same,concentration at 0.25 h,[18],264 ng/mL
same,concentration at 24 h,[19],472 ng/g
same,Activity,Rattus norvegicus [20],inactive
same,viability at 10 µM,Cortical neurone [21],119%
same,viability at 10 µM,PC-12 [22],96.8%
same,viability at 10 µM,PC-12 [23],96.1%
same,concentration at 8 h,[24],1140 ng/mL
same,Activity,Rattus norvegicus [25],Active
same,viability at 1 µM,Cortical neurone [26],97.6%
same,Activity,Rattus norvegicus [27],Active
same,concentration at 1 h,[28],324 ng/mL
same,Activity,Rattus norvegicus [29],94.7%
same,AUCt,[30],80618 ng·h/g
same,concentration at 8 h,[31],5890 ng/g
same,concentration at 2 h,[32],1160 ng/g
same,concentration at 2 h,[33],871 ng/mL
same,concentration at 0.5 h,[34],38.5 ng/g
same,Tmax,[35],8 h
same,Tmax,[36],6 h
same,concentration at 12 h,[37],1040 ng/mL
same,Cmax,[38],5890 ng/g
same,AUC(0-t),[39],18800 ng·h/mL
COc1ccc2c(c1)c1cc(C=O)c3c(c1n2C)C=CC(C)(C)O3,viability at 10 µM,PC-12 [22],93.8%
same,viability at 10 µM,PC-12 [23],94.4%
CCCCC1OC(=O)c2ccccc21 (stereo not drawn) [RAC-3-N-BUTYLPHTHALIDE],Activity,Rattus norvegicus [40],87.6%
same,Activity,Rattus norvegicus [41],Active
same,survival at 80 mg/kg,Rattus norvegicus [20]; 168 h,68.8%
same,Activity,Rattus norvegicus [42],Active
COc1ccc2[nH]c3c4c(c(C=O)cc3c2c1)OC(C)(C)C=C4 [CLAULANSINE F],viability at 10 µM,PC-12 [22],87.7%
same,viability at 10 µM,PC-12 [23],93.1%
CC1=NN(c2ccccc2)C(=O)C1 [EDARAVONE],Activity,[1],Active
same,viability at 50 µM,Cortical neurone [43],86.7%
same,viability at 10 µM,Cortical neurone [21],85.2%
